The values below come from ChEMBL document CHEMBL1126893, “Synthesis and CLOGP correlation of imidooxy anticonvulsants” (J Med Chem, 1993).

The subject of assay [1] is Mus musculus. The experiment in a line: Anticonvulsant activity was measured by rotarod toxicity test on mice at 1 hr at the dose of 50 mg/kg; number of animals protected/number of animals tested, 0/4. Format: functional. (In general: In the rotarod test animals must keep their balance on a rotating rod.)
The subject of assay [2] is Mus musculus. The experiment in a line: Anticonvulsant activity was measured by rotarod toxicity teston mice at 0.50 hr at the dose of 50 mg/kg; number of animals protected/number of animals tested, 0/4. Format: functional.
The test system of assay [3] is Mus musculus. The experiment in a line: Anticonvulsant activity was measured by subcutaneous pentylenetetrazole test on mice at 30 min at the dose of 100 mg/kg; number of animals protected/number of animals tested, 0/1. Format: functional.
In assay [4] the test system is Mus musculus. The experiment in a line: Anticonvulsant activity was measured by rotarod toxicity test on mice at 30 min at the dose of 300 mg/kg; number of animals protected/number of animals tested, 4/4. Format: functional.
In assay [5] the test system is Mus musculus. Description: Anticonvulsant activity was measured by maximal electroshock test on mice at 0.25 hr at the dose of 50 mg/kg; number of animals protected/number of animals tested, 0/4. Format: functional. A general note: Protection in the maximal electroshock model is a classic sign of anticonvulsant action.
For assay [6], the system named is Mus musculus. Description: Anticonvulsant activity was measured by subcutaneous pentylenetetrazole test on mice at 4 h at the dose of 300 mg/kg; number of animals protected/number of animals tested, 0/1. Format: functional.
Assay [7] relates to Mus musculus. Description: Anticonvulsant activity was measured by subcutaneous pentylenetetrazole test on mice at 30 min at the dose of 300 mg/kg; number of animals protected/number of animals tested, 1/1. Format: functional.
In assay [8] the test system is Mus musculus. The experiment in a line: Anticonvulsant activity was measured by rotarod toxicity test on mice at 30 min at the dose of 100 mg/kg; number of animals protected/number of animals tested, 0/8. Format: functional.
In assay [9] the test system is Mus musculus. Description: Anticonvulsant activity was measured by subcutaneous pentylenetetrazole test on mice at 4 hr at the dose of 100 mg/kg; number of animals protected/number of animals tested, 0/1. Format: functional.
Assay [10] has as its system Mus musculus. The experiment in a line: Anticonvulsant activity was measured by maximal electroshock test on mice at 4 hr at the dose of 300 mg/kg; number of animals protected/number of animals tested, 0/1. Format: functional.
Assay [11] deals with Mus musculus. Description: Anticonvulsant activity was measured by maximal electroshock test on mice at 050 hr at the dose of 50 mg/kg; number of animals protected/number of animals tested, 1/4. Format: functional.
The subject of assay [12] is Mus musculus. The experiment in a line: Anticonvulsant activity was measured by rotarod toxicity test on mice at 2 hr at the dose of 50 mg/kg; number of animals protected/number of animals tested, 0/4. Format: functional.
The test system of assay [13] is Mus musculus. The experiment in a line: Anticonvulsant activity was measured by maximal electroshock test on mice at 30 min at the dose of 300 mg/kg; number of animals protected/number of animals tested, 1/1. Format: functional.
Assay [14] relates to Mus musculus. Description: Anticonvulsant activity was measured by rotarod toxicity test on mice at 4 hr at the dose of 50 mg/kg; number of animals protected/number of animals tested, 0/4. Format: functional.
The test system of assay [15] is Mus musculus. The experiment in a line: Anticonvulsant activity was measured by rotarod toxicity test on mice at 4 hr at the dose of 100 mg/kg; number of animals protected/number of animals tested, 0/4. Format: functional.
Assay [16] relates to Mus musculus. The experiment in a line: Anticonvulsant activity was measured by rotarod toxicity test on mice at 4 hr at the dose of 300 mg/kg; number of animals protected/number of animals tested, 0/2. Format: functional.
The subject of assay [17] is Mus musculus. The experiment in a line: Anticonvulsant activity was measured by maximal electroshock test on mice at 1 hr at the dose of 50 mg/kg; number of animals protected/number of animals tested, 1/4. Format: functional.
Assay [18] relates to Mus musculus. Description: Anticonvulsant activity was measured by maximal electroshock test on mice at 4 hr at the dose of 50 mg/kg; number of animals protected/number of animals tested, 0/4. Format: functional.
Assay [19] concerns Mus musculus. The experiment in a line: Anticonvulsant activity was measured by rotarod toxicity teston mice at 0.25 hr at the dose of 50 mg/kg; number of animals protected/number of animals tested, 0/4. Format: functional.
Assay [20] deals with Mus musculus. Description: Anticonvulsant activity was measured by maximal electroshock test on mice at 2 hr at the dose of 50 mg/kg; number of animals protected/number of animals tested, 2/4. Format: functional.
Assay [21] deals with Mus musculus. Description: Anticonvulsant activity was measured by maximal electroshock test on mice at 30 min at the dose of 100 mg/kg; number of animals protected/number of animals tested, 2/3. Format: functional.
For assay [22], the system named is Mus musculus. Description: Anticonvulsant activity was measured by maximal electroshock test on mice at 4 hr at the dose of 100 mg/kg; number of animals protected/number of animals tested, 0/3. Format: functional.
Assay [23] relates to Mus musculus. The experiment in a line: Elevation of threshold for electroshock induced seizures in mice was measured by po administration after 0.5 hr at the dose of 400 mg/kg; 2/5. Format: functional. Put shortly:
(§1)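 Maximal electroshock test in male CF1 mice (23-34 g). Compound given as a 0.5% methylcellulose suspension ip or po, with testing at 0.5 h after several doses. Endpoint is protection from tonic hind limb extension.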

The species entered for assay [24] is Mus musculus. The experiment in a line: ED50 value of compound was expressed as dose protecting 50% of mice from tonic hind limb extension. The conditions noted are these: Hindlimb. Format: functional. In short, it runs like this:
as §1

Assay [25] has as its system Mus musculus. The experiment in a line: Effective dose was measured in mouse by maximal electroshock method by ip administration; 100-122. Format: functional. Put shortly: (§2)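 Phase II quantification in mice after ip dosing. ED50 (scMet or MES) measured at the time of peak effect. TD50 (rotorod neurologic deficit) measured at the time of peak neurologic deficit. Medians and 95% confidence limits by the Litchfield-Wilcoxon method. Protective index = TD50/ED50. Time of peak effect determined in the MES or scMet test.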

Assay [26] is filed under the species Mus musculus. Description: TID20 was measured by MES test in mice. Format: functional. Put shortly: (§3)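 Elevation of maximal (tonic extension) electroshock seizure threshold in male CF1 mice (23-34 g). Compound given ip as a 0.5% methylcellulose suspension at 60, 80 and 90 mg/kg, with testing at 0.5 h. Read-out is % elevation of threshold. TID20 is the dose raising the threshold by 20%.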

Assay [27] is filed under the species Mus musculus. Description: Protective index (TD50/ED50) value in MES test in mice. Format: functional.
For assay [28], the system named is Mus musculus. The experiment in a line: Elevation of threshold for electroshock induced seizures in mice was measured by ip administration after 0.5 hr at the dose of 90 mg/kg. Format: functional. The conditions noted are these: route intraperitoneal. In short, it runs like this: as §3
Assay [29] concerns Mus musculus. Description: Elevation of threshold for electroshock induced seizures in mice was measured by ip administration after 0.5 hr at the dose of 60 mg /kg. Format: functional. Put shortly: as §3
Assay [30] deals with Mus musculus. Description: Elevation of threshold for electroshock induced seizures in mice was measured by po administration after 0.5 hr at the dose of 300 mg/kg; 2/8. Format: functional. In short, it runs like this:
as §1

In assay [31] the test system is Mus musculus. The experiment in a line: Elevation of threshold for electroshock induced seizures in mice was measured by ip administration after 0.5 hr at the dose of 80 mg /kg. Format: functional. Put shortly: as §3
For assay [32], the system named is Mus musculus. The experiment in a line: Elevation of threshold for electroshock induced seizures in mice was measured by po administration after 0.5 hr at the dose of 200 mg/kg; 1/8. Format: functional. In short, it runs like this: as §1
Assay [33] is filed under the species Mus musculus. Description: Time of peak effect of activity of compound was measured by MES test in mice. Format: functional. Put shortly:
as §2

Assay [34] is filed under the species Mus musculus. The experiment in a line: Time of peak effect of toxicity of compound was measured by MES test in mice. Format: functional. Put shortly:
as §2

For assay [35], the system named is Mus musculus. The experiment in a line: Time of peak effect of activity of compound was measured by both MES and sc Met test in mice. Format: functional. In short, it runs like this: as §2
The species named for assay [36] is Mus musculus. Description: animal or person.
Assay [37] deals with Mus musculus. The experiment in a line: Time of peak effect of toxicity of compound was measured by both MES and sc Met test in mice. Format: functional. Put shortly: as §2

As usually defined, the ED50 is the midpoint of the dose-response relation.

Turning to `O=C1CC2(CCCC2)C(=O)N1OCc1ccccc1F`, the Ratio in assay [1] came to 0; in assay [2], 0; in assay [3], 0; in assay [4] it was 4; in assay [5], 0; in assay [6], 0. In addition, the Ratio in [7] came to 1; in assay [8] it was 0; in assay [9], 0; in assay [10], 0; in assay [11], 1; in assay [12], 0. The Ratio in [13] amounted to 1; in [14], 0; in assay [15], 0; in assay [16], 0; in [17], 1; in assay [18] it was 0. The Ratio in [19] worked out at 0; in assay [20], 2; in assay [21], 2; in assay [22], 0.

Turning to `O=C1CC2(CCCC2)C(=O)N1OCc1ccccc1`, the “No. of mice protected/tested” value amounted to 2 in [23], 2 in assay [30] and 1 in assay [32]. Moreover, the figures for the ED50 in [24] and in assay [25] were 494 mg/kg and 111 mg/kg, respectively. Further, the TID20 in assay [26] worked out at 71 mg/kg. The PI in assay [27] is on record as above 4.5. The values for the Elevation of threshold in assay [28], in [29] and in assay [31] were 28%, 14% and 26%, respectively. The TPE in assay [33] was 0.25; in [34], 4 toxicity.

In the case of `CCCC(CCC)C(=O)O` [VALPROIC ACID], the TPE in assay [35] amounted to 0.25 toxicity; in [37], 0.25. The compound also showed a 50% effective dose (ED50) in assay [36] of 149 mg/kg.
